{"data": "Measured values from different studies", "JAK1": "Tyrosine-protein kinase JAK1 (JAK1, Homo sapiens, UniProt P23458)", "JAK1 JH2": "Tyrosine-protein kinase JAK1, JH2 (JAK1, Homo sapiens, UniProt P23458)", "JAK1 JH1": "Tyrosine-protein kinase JAK1, JH1 (JAK1, Homo sapiens, UniProt P23458)", "note": "Compare with care: the assays were run in different laboratories."}
{"Structure (SMILES)": "O=c1[nH]c2ccccc2n1C1CCN(Cc2ccc(-c3[nH]c4cc5ncnc5cc4nc3-c3ccccc3)cc2)CC1", "target": "JAK1", "test": "cell-free assay", "conditions": "0.5 µM", "endpoint": "remaining signal", "value": "94.6%"}
{"Structure (SMILES)": "COc1ncccc1-c1cnn2ccc(N3CCN(C(=O)OC(C)C)CC3)nc12", "target": "JAK1", "test": "binding, competition with immobilised ligand", "conditions": "1 µM", "endpoint": "remaining binding", "value": "100%"}
{"Structure (SMILES)": "N#CC1(c2ccccn2)CCN(Cc2cc(C(=O)O)c(=O)n3ccccc23)CC1", "target": "JAK1 JH2", "test": "cell-free assay, competition with immobilised ligand", "conditions": "1 µM", "endpoint": "remaining binding", "value": "84%"}
{"Structure (SMILES)": "Cn1cc(-c2cccc(N3CCc4c(sc5c4CC(C)(C)C5)C3=O)c2CO)cc(Nc2ccncn2)c1=O", "target": "JAK1", "test": "enzyme activity, inhibitor", "conditions": "1 µM", "endpoint": "inhibition", "value": "-2%"}
{"Structure (SMILES)": "C#Cc1n[nH]c2c(-c3cn(C(C)c4ccccn4)c(=O)[nH]c3=O)cc(F)cc12 (centres unmarked)", "target": "JAK1", "test": "enzyme activity, inhibitor", "conditions": "1 µM", "endpoint": "inhibition", "value": "-2.3%"}
{"Structure (SMILES)": "Cn1cc(-c2cc(F)cc(N3CCn4c(cc5c4CCCC5)C3=O)c2CO)cc(Nc2ccc(N3CCN(C4COC4)CC3)cn2)c1=O", "target": "JAK1", "test": "enzyme activity, inhibitor", "conditions": "0.1 µM", "endpoint": "inhibition", "value": "6%"}
{"Structure (SMILES)": "CC(C)(C)c1cc(C=C(C#N)C#N)cc(Br)c1O", "target": "JAK1", "test": "enzyme activity, inhibitor", "conditions": "0.5 µM", "endpoint": "remaining activity", "value": "107%"}
{"Structure (SMILES)": "COc1cc(Nc2ncc(F)c(Nc3ccc4c(n3)NC(=O)C(C)(C)O4)n2)cc(OC)c1OC", "target": "JAK1 JH1", "test": "binding, competition with immobilised ligand", "conditions": "10 µM", "endpoint": "inhibition", "value": "100%"}
{"Structure (SMILES)": "Cn1cncc1[C@](O)(COc1ccc(C#N)cc1-c1ccc(OC(F)(F)F)cc1)c1ccc(C#N)cc1", "target": "JAK1 JH2", "test": "cell-free assay, competition with immobilised ligand", "conditions": "1 µM", "endpoint": "remaining binding", "value": "70%"}
{"Structure (SMILES)": "Cc1nn(C)cc1-c1nc2c(N3CCN(Cc4ccc(Cl)cc4)CC3)c(Cl)cnc2[nH]1", "target": "JAK1 JH1", "test": "binding, competition with immobilised ligand", "conditions": "1 µM", "endpoint": "remaining binding", "value": "46%"}
{"Structure (SMILES)": "Nc1ncc(-c2nc(N3CCOCC3)nc(N3CCOCC3)n2)c(C(F)F)n1", "target": "JAK1 JH1", "test": "binding, competition with immobilised ligand", "conditions": "10 µM", "endpoint": "remaining binding", "value": "90%"}
